# Screening results: PubChem BioAssay, several laboratories
# H69AR growth 86K = blocks growth of human H69AR lung tumor cells. H69AR lung tumor viability, ATP luminescence, 72 h; active compounds read low. viability, % at 10 µM. 85,000 tested, 6% active;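 active = viability at or below 40%; inactive = viability above 40%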;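 note: multidrug resistant small cell line overexpressing MRP-1 efflux transporter; 100% = mean luminescence of untreated control wells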
# F-actin modifier = alters cytoskeleton assembly in HUVEC cells; inhibition, % at 2 µM; HUVEC TNFa F-actin phalloidin imaging, high content; 91,000 tested, 0.18% active; AID 836;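 active = inhibition above the batch mean plus 3 SD and confirmed as a hit by visual image inspection, cut at about 30% in these data, passing the limit was not always enough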
# PTK2B oligo ant = blocks oligomerization of human Pyk2 in cells | Q293 cells, Pyk2 FERM NanoBiT luminescence; active compounds read low | 99,000 tested, 0.83% active | z-score (the deposit names both 25 µM and 10 µM) | Q14289;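 active = Z-score of -3 or lower, scaled per plate to the spread of control and sample wells; inactive = z-score above -3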;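 note: negative z-score means lost luminescence so less FERM oligomerization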
# Fibroblast inh = blocks proliferation of human lung fibroblasts | LL 47 human lung fibroblast viability, ATP luminescence; active compounds read low | viability, % at 10 µM | 85,000 tested, 1.1% active | AID 719;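 active = viability at or below 50% in the single dose screen; inactive = viability above 50%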;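 note: compound exposure lasted 72 h before the ATP readout; 100% = median luminescence of untreated cell-only wells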
#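 Material: human LL 47 lung fibroblast cells; quantity: 1,150 cells/well; medium: IMEM plus 15% FBS; doses: 0.1% DMSO in all compound wells; timing: overnight attachment after seeding, then 72 h compound exposure at 37 °C; detection: CellTiter-Glo luminescence; measure: % viability of median cell-only signal; controls: cell-only wells, no compound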
# HUVEC inhibit = human endothelial cell proliferation inhibition | HUVEC proliferation, CellTiter-Glo luminescence, 72 h; active compounds read low | viability, % at 10 µM (by protocol) | 86,000 tested, 1.1% active;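 active = viability at or below 30%; inactive = viability above 30%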;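 note: 100% = median luminescence of DMSO-only cell control wells on each plate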
# Jurkat tox 60K = cytotoxic compounds reducing Jurkat cell viability | Jurkat E6.1 viability, ATP luminescence, 48 h | AID 463 | inhibition, % at 4 µM | 56,000 tested, 1.2% active;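 active = inhibition above the mean inhibition of all tested compounds plus 3 SD, cut at about 28% in these data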
# Active calls of the source: *; / = no result shown. Shown are actives, neighbours in structure and some others; about 6% of the full set was active somewhere.
SMILES,H69AR growth 86K,F-actin modifier,PTK2B oligo ant,Fibroblast inh,HUVEC inhibit,Jurkat tox 60K
CN1CCc2c(sc3c2C(=O)NC(c2ccco2)N3)C1 (centres undefined),82.5,-13.8,-0.13,101.2,99.6,-4.8
CC(C)Cn1c(=O)c(C(=O)Nc2cnccn2)c(O)c2ccccc21,106.5,/,4.11,106.4,121.6,2.8
COc1ccc(CNC(=O)CSc2nnc(C)s2)cc1,92.6,/,-0.54,103.1,102.4,-2.6
CCOC(=O)c1ccc(N2C(=O)c3n[nH]c(C)c3C2c2ccc(OC)cc2OC)cc1 (centres undefined),68.9,16.1,-3.17*,87.5,84.2,3.4
CSC1=C(C#N)C(c2ccccc2Cl)C(C(C)=O)=C(C)N1 (centres undefined),90.2,9.7,-3.13*,98.9,88.4,/
CCOC(=O)/C(=N/Nc1ccccc1)c1csc(Nc2ccccc2)n1,10.8*,/,-0.6,91.6,81.4,/
C#CCN1C(=O)C(O)(CC(=O)c2ccc3c(c2)OCCO3)c2ccccc21 (centres undefined),34.5*,-3.6,/,100.1,81.3,0.5
Cc1nn(-c2ccccc2)c(C)c1C(=O)OCC(=O)Nc1ccc2c(c1)OCO2,98.6,-6.1,-1.36,107.0,106.3,/
CC(=O)OC(/C(O)=C(\C#N)c1nc2ccccc2[nH]1)c1ccccc1 (centres undefined),70.3,-3.1,-0.78,/,82.1,-1.4
O=C(N/N=C/c1ccc([N+](=O)[O-])o1)c1cc(-c2ccncc2)nc2ccccc12,/,16.5,0.74,/,/,/
Cc1ccc(Cn2nnc3c(=O)[nH]c(C4CCN(S(=O)(=O)c5cc(C)ccc5C)CC4)nc32)cc1,31.5*,/,-1.96,100.0,62.8,-7.4
CCCCCCNC(=O)CC(c1ccccc1)c1cc(Br)ccc1O (centres undefined),47.3,9.3,-2.58,93.8,11.4*,/
COc1ccc(C2CC(c3c(-c4ccccc4)c4cc(Cl)ccc4[nH]c3=O)=NN2S(C)(=O)=O)cc1 (centres undefined),14.0*,-5.7,-0.53,79.1,62.9,/
COc1ccc(C2=CC(c3sccc3C)n3nnnc3N2)cc1 (centres undefined),40.0,/,-0.47,93.7,91.0,1.9
N#CCCSc1nc(N2CCOCC2)c2c(c1C#N)CCCC2,37.8*,-11.3,-1.31,81.3,89.0,/
COc1ccc(-c2cc(C(F)(F)F)nc(SCC(N)=O)n2)cc1,94.9,6.2,0.07,101.8,96.4,7.5
c1cnc(N2CC[N+]3(CCCC3)CC2)nc1,97.4,-8.6,1.7,95.8,97.1,-4.7
C=CCNC(=O)CCCCC(=O)NCC=C,32.4*,-5.0,-0.4,97.4,96.3,3.1
CCOC(=O)C1=C(N)n2c(s/c(=C\c3ccco3)c2=O)=C(C(=O)OCC)C1c1ccco1 (centres undefined),27.1*,-23.1,1.72,28.8*,28.6*,60.7*
Cc1cc(/C=N/n2cnnc2)c(C)n1-c1ccccc1,71.9,-0.9,0.77,99.1,34.6,/
COc1ccc(OC)c(N(CC(=O)N2CCN(c3cc(Cl)ccc3C)CC2)S(C)(=O)=O)c1,112.0,2.4,-0.68,98.5,94.3,7.5
CC(=O)Nc1nc2ccccc2n1CCN1CCOCC1,/,11.1,0.72,/,/,3.9
CCOc1ccccc1NC(=O)Cn1nnc(C(=O)NCc2ccco2)c1N,26.1*,-44.4,0.36,55.1,51.0,97.5*
CCOC(=O)c1c(NC(=O)CSc2nnnn2CC)sc(C)c1C,30.6*,1.3,-0.91,84.1,101.9,-0.7
CCn1c2c(c3cc(Br)ccc31)CCC/C2=N\O,85.6,14.0,0.42,84.1,49.3,3.7
SMILES,H69AR growth 86K,F-actin modifier,PTK2B oligo ant,Fibroblast inh,HUVEC inhibit,Jurkat tox 60K
O=C(NCCCn1ccnc1)Nc1cccc(Cl)c1,66.3,-11.6,1.58,105.4,93.9,-1.1
CS(=O)(=O)Nc1cccc2cccnc12,65.0,24.8,-0.21,90.0,89.9,-2.9
Cc1nc2ccc3nc(NC(=O)c4ccc5c(c4)OCCO5)sc3c2s1,80.9,-1.3,0.9,99.8,83.0,-14.1
Cc1onc(-c2ccccc2Cl)c1C(=O)Nc1sc2c(c1C(N)=O)CCC(C)C2 (centres undefined),91.7,2.4,-1.82,97.8,88.7,/
COc1ccccc1CNC(=O)C[n+]1ccccc1,98.1,2.7,0.89,100.9,101.4,/
Clc1ccc(Cn2ncc3c(NCCN4CCOCC4)ncnc32)cc1,101.1,7.5,0.69,112.6,100.5,0.5
COc1ccccc1N=c1oc2c(OC)cccc2cc1C(=O)NCc1ccco1,14.7*,5.9,-0.39,85.7,60.7,-2.5
O=C(Cn1ncc2c(=O)oc3ccccc3c21)NCCN1CCN(c2ccccc2F)CC1,91.3,/,/,109.6,95.1,-6.1
Cc1cc(NC(=O)COC(=O)C(Nc2ccc(C(F)(F)F)cc2Cl)C(C)C)no1 (centres undefined),75.0,-36.6,-2.18,92.2,13.2*,5.7
Cc1nccn1-c1ccc(C(F)(F)F)cc1NC=O,104.0,73.3*,-0.88,93.6,94.4,-3.5
CC(C)c1ccc(CC(C)C2C3=C(CCCC3=O)OC3=C2C(=O)CCC3)cc1 (centres undefined),92.2,12.6,-4.24*,90.8,81.1,/
COC(=O)Nc1sc2c(c1C(=O)NCc1ccco1)CCC2,39.4*,13.0,0.18,82.5,75.7,-3.2
CCOC(=O)c1[nH]c(C)c(C(=O)Nc2ccccc2C)c1C,26.0*,/,/,64.9,60.5,78.6*
CCCN1C(=O)c2ccccc2NC1c1ccc(OC)cc1OC (centres undefined),104.2,-9.3,-0.36,99.2,95.1,0.3
Cc1ccc(OCC(O)Cn2c(=N)n(Cc3ccccc3)c3ccccc32)cc1 (centres undefined),88.3,/,0.33,1.9*,6.5*,/
Cn1c(=O)c2c(nc(CN3CCN(Cc4ccccc4)CC3)n2Cc2ccccc2)n(C)c1=O,59.6,/,/,98.2,97.7,4.0
COc1ccccc1NC(=O)C1=C(C)Nc2nnnn2C1c1cccc(C)c1 (centres undefined),30.4*,9.2,/,84.9,73.9,-2.5
COc1ccccc1N1CCN(S(=O)(=O)c2ccc(Cl)s2)CC1,85.1,4.6,-1.31,98.4,102.0,-3.8
N#Cc1ccc(-c2ccco2)nc1SCc1ccccc1,24.7*,9.0,-0.1,81.5,89.4,6.9
Cc1ccc(C2(C(F)(F)F)N=C3Sc4cc(C)ccc4N3C(=O)N2)cc1 (centres undefined),77.8,41.7,/,77.2,82.2,/
O=C(CN(Cc1ccc(F)cc1)C(=O)CCC(=O)Nc1ccccn1)NCc1ccco1,97.2,30.7,0.85,94.8,90.4,7.5
O=[N+]([O-])c1ccc(O)c(N=Cc2sc3ccccc3c2O)c1,/,/,-2.09,/,/,/
Cc1cc(C)n(-c2ccc3cccc(NS(C)(=O)=O)c3n2)n1,20.7*,0.8,0.47,26.3*,22.6*,2.9
C/C=C/COC(=O)c1[nH]c2c(c1C)C(=O)CC(c1ccc(N(C)C)cc1)C2 (centres undefined),29.2*,/,/,110.2,79.4,-0.4
